Test results published in ChEMBL document CHEMBL5055621, “Synthesis and Characterization of the Novel Rodent-Active and CNS-Penetrant P2X7 Receptor Antagonist Lu AF27139” (J Med Chem, 2021).
Converted amounts (≈) assume the structure as drawn.

Tests used:
[1] = Free plasma concentration in rat at 100 mg/kg, po after 1 hr by ex vivo equilibrium dialysis; format: ADME, organism-based
How it was run: (§1)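 Male Sprague–Dawley rats were dosed orally at 1–100 mg/kg, and total plasma concentration was measured at 1 and 2 h. This was multiplied by fraction unbound from ex vivo equilibrium dialysis; mean ± SEM, n = 3 animals.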

[2] = Metabolic stability in human hepatocytes assessed as intrinsic clearance at 1 uM measured after 2 hrs; format: ADME, cell-based, Hepatocyte; settings: read-out: CLH (converted)
[3] = Absolute oral bioavailability in rat at 2 mg/kg; format: ADME, organism-based; settings: in vivo
How it was run: (§2)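 Rats received 1 mg/kg iv or 2 mg/kg po. The plasma concentration–time profile was analysed by a noncompartmental model to give half-life, Cmax, Tmax and absolute oral bioavailability.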

in vitro = settings: human, liver microsomes
P2X purinoceptor 7 [4] = molecular target: T1, P2X purinoceptor 7 (Rattus norvegicus, UniProt Q64663); assay: Antagonist activity at rat P2X7 receptor expressed in HEK293 cells assessed as inhibition of BzATP-induced current at -60 mV by whole cell QPatch electrophysiology; format: cell-based
T1 sequence (Q64663 whole entry): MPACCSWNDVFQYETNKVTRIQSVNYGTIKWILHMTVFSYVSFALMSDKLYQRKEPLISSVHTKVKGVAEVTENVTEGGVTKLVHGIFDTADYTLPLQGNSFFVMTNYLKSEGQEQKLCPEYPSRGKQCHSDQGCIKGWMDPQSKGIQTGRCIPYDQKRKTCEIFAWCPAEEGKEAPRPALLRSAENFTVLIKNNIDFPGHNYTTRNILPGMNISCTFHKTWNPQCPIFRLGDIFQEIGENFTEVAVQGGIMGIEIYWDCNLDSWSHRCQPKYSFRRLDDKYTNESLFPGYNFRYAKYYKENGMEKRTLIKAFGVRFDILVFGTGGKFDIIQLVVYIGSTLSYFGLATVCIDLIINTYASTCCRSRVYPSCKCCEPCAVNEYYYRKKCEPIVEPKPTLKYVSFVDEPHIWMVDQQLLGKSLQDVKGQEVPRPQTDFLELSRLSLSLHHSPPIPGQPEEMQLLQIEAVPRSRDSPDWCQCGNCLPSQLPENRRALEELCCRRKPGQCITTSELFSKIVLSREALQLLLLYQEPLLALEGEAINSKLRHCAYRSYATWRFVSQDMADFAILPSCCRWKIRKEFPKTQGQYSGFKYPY
How it was run: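 QPatch automated whole-cell recording was done on rat P2X7-HEK293 cells held at −60 mV. External solution contained 0.1 mM MgCl2 and 0.3 mM CaCl2 (pH 7.4); the CsCl/EGTA internal was pH 7.2.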

[5] = Cmax in rat at 2 mg/kg, po; format: ADME, organism-based; design: dose 2 mg/kg, route po; settings: in vivo; how it was run: as §2
P2X purinoceptor 7 [6] = molecular target: T1, P2X purinoceptor 7; assay: Antagonist activity at rat P2X7 receptor expressed in HEK293 cells assessed as inhibition of BzATP-induced calcium-flux measured after 60 mins by FLIPR analysis; format: cell-based
How it was run: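 Stable rat or mouse P2X7 HEK293 cells in HBSS/20 mM HEPES/2.5 mM probenecid/0.05% BSA, pH 7.4, were loaded with Fluo-4 NW (37 °C 30 min, RT 30 min). After 30 min at RT, calcium fluorescence was read by FLIPR; n ≥ 3.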

Cytochrome P450 1A2 = molecular target: T2, Cytochrome P450 1A2 (Homo sapiens, UniProt P05177); assay: Time dependent inhibition of CYP1A2 (unknown origin) upto 25 uM; format: ADME
T2 sequence (P05177 whole entry): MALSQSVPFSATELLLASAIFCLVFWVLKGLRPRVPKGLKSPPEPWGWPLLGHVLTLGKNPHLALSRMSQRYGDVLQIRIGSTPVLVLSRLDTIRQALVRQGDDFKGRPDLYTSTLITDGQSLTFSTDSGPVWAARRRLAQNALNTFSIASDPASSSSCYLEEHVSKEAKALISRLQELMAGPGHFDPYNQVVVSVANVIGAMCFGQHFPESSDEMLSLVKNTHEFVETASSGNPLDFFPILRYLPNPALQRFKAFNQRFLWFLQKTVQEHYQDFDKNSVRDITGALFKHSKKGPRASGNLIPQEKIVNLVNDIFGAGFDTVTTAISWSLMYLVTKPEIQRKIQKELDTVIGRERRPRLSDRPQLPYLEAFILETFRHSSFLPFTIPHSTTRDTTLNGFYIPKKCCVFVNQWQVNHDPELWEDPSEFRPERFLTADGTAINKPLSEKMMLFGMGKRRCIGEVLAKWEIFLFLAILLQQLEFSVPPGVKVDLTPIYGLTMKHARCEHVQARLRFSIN

[7] = Thermodynamic solubility of the compound by shake flask HPLC method; format: physicochemical; settings: read-out: Therm_solubility
How it was run: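 Thermodynamic solubility was measured by shake flask with HPLC quantification.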

Cytochrome P450 2C19 = Cytochrome P450 2C19 (Homo sapiens, UniProt P33261); assay: Inhibition of CYP2C19 (unknown origin) upto 25 uM; format: ADME
P2X purinoceptor 7 [8] = molecular target: T3, P2X purinoceptor 7 (Homo sapiens, UniProt Q99572); assay: Displacement of [3H]-A-804598 from human P2X7 receptor expressed in HEK293 cell membrane by in vitro binding assay; format: cell membranes
T3 sequence (Q99572 whole entry): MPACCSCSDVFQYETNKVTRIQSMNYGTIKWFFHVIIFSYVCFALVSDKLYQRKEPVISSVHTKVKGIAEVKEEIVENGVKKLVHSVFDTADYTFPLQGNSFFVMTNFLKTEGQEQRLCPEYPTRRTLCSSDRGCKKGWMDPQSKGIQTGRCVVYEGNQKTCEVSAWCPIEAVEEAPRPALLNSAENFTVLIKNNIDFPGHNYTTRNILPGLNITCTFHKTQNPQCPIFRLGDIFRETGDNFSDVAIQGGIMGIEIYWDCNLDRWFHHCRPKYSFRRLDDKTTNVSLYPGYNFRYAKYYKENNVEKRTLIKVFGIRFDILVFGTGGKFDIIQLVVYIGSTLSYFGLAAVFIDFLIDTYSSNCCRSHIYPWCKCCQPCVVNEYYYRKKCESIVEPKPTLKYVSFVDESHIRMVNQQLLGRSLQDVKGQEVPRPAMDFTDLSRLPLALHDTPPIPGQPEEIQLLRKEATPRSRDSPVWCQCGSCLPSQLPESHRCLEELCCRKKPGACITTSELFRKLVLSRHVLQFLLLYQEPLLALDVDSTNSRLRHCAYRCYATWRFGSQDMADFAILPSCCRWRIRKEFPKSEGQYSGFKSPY

Cytochrome P450 2D6 = Cytochrome P450 2D6 (Homo sapiens, UniProt P10635); assay: Time dependent inhibition of CYP2D6 (unknown origin) upto 25 uM; format: ADME
[9] = Free plasma concentration in rat at 3 mg/kg, po after 1 hr by ex vivo equilibrium dialysis; format: ADME, organism-based; how it was run: as §1
[10] = Reduction in LPS/BzATP-induced IL-1beta release in icv dosed C57BL/6NCrl mouse frontal cortex assessed as minimal effective dose pretreated 1 hr before BzATP stimulus; format: functional; settings: read-out: MED
How it was run: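 Rats and mice with frontal cortex microdialysis probes and a lateral ventricle cannula received icv LPS (rat 3 μg/5 μL; mouse 0.1 μg/3 μL), and 1 h later oral compound in 20% HP-β-cyclodextrin. BzATP icv (rat 50 μg; mouse 5 μg) followed 1 h later.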

[11] = Tmax in female mouse at 100 mg/kg, po administered as single dose; settings: in vivo

Chain of Cytochrome P450 2D6 (P10635 whole entry): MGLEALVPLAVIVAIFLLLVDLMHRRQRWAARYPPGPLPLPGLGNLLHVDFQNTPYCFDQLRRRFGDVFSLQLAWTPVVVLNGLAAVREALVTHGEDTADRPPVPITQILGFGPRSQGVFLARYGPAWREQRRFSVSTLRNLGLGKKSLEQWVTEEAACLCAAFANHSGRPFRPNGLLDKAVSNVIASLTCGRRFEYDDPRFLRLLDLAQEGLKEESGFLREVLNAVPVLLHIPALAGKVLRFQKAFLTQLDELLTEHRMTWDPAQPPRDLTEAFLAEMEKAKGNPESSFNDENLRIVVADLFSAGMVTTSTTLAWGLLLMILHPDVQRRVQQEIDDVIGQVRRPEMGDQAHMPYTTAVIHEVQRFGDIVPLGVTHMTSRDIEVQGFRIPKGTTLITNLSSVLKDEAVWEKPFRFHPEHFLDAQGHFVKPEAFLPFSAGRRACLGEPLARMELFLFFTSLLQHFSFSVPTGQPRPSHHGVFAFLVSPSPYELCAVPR
Chain of Cytochrome P450 2C19 (P33261 whole entry): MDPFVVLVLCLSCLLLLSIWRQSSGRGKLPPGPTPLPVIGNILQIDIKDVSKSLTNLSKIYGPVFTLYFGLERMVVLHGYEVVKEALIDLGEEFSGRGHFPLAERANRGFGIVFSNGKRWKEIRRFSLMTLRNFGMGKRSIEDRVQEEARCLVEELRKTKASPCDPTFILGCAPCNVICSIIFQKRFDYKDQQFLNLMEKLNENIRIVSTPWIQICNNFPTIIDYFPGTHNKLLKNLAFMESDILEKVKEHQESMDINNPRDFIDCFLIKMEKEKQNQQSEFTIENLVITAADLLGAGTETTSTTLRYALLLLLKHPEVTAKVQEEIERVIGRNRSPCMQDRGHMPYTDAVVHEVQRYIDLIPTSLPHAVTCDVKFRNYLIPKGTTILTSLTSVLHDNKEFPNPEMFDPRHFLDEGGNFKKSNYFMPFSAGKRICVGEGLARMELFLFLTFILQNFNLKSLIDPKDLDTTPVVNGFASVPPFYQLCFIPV

SMILES: O=C(NC[C@H](c1ccc(Cl)cc1)N1CCOCC1)c1sc(-c2ncccn2)nc1C(F)(F)F
- Cp(f) [1]: 1.46 µM
- CLint scaled at 1 µM [2]: 0.85 L/h/kg
- bioavailability [3]: ≥ 100%
- CLint scaled at 1 h, 1 µM (in vitro): 2.6 L/h/kg
- IC50 (P2X purinoceptor 7 [4]): 0.066 µM
- Cmax [5]: 2.7 µM
- IC50 (P2X purinoceptor 7 [6]): 0.0024 µM
- TDI (Cytochrome P450 1A2): Not Active
- solubility thermodynamic [7]: 0.016 mg/mL (≈ 32.1 µM)
- inhibition (INH) (Cytochrome P450 2C19): Not Active
- Ki (P2X purinoceptor 7 [8]): 0.055 µM
- TDI (Cytochrome P450 2D6): Not Active
- Cp(f) [9]: 0.0712 µM
- minimal effective dose [10]: 10 mg/kg
- Tmax [11]: 1 h
